Laboratory results from ChEMBL document CHEMBL3286189, “Discovery and SAR studies of a novel class of cytotoxic 1,4-disubstituted piperidines via Ugi reaction” (Eur J Med Chem, 2014).

Legend:
[1] = system: CAKI-1; assay: Cytostatic activity against human Caki1 cells assessed as inhibition of cell proliferation after 96 hrs by coulter counting analysis; assay type: functional, cell-based; conditions: CAKI-1, 96 h
How it was run: (§1)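 Anti-proliferative testing extended to human kidney Caki-1 and human liver Huh-7 tumour cells. The value reported is the IC50, the concentration that inhibits tumour cell growth by 50%.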

[2] = system: KM12; assay: Anticancer activity against human KM12 cells; assay type: functional
How it was run: (§2)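 Values come from the NCI 60-cell-line human tumour panel, run on a single analog. Cytostatic and cytotoxic responses were read for each cell line across graded molar concentrations of that compound.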

[3] = system: HOP-62; assay: Anticancer activity against human HOP62 cells; assay type: functional; how it was run: as §2
[4] = Anticancer activity against human UO31 cells; assay type: functional
How it was run: (§3)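 Assayed in the NCI Cancer-60 human tumour cell line panel, with activity read across several log-step concentrations.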

[5] = system: Huh-7; assay: Cytostatic activity against human HuH7 cells assessed as inhibition of cell proliferation after 96 hrs by coulter counting analysis; assay type: functional, cell-based; conditions: Huh-7, 96 h; how it was run: as §1
[6] = Anticancer activity against human UACC257 cells; assay type: functional; how it was run: as §3
[7] = Anticancer activity against human HCT15 cells; assay type: functional; how it was run: as §2
[8] = Anticancer activity against human HOP92 cells; assay type: functional; how it was run: as §2
[9] = system: 786-0; assay: Anticancer activity against human 786-0 cells; assay type: functional; how it was run: as §2
[10] = Anticancer activity against human RXF393 cells; assay type: functional; how it was run: as §2
[11] = system: TK-10; assay: Anticancer activity against human TK10 cells; assay type: functional; how it was run: as §2
[12] = Anticancer activity against human OVCAR3 cells; assay type: functional; how it was run: as §2
[13] = system: MDA-MB-435; assay: Anticancer activity against human MDA-MB-435 cells; assay type: functional; how it was run: as §2
[14] = system: CCRF-CEM; assay: Cytostatic activity against human CEM cells assessed as inhibition of cell proliferation after 72 hrs by coulter counting analysis; assay type: functional, cell-based; conditions: Homo sapiens, CCRF-CEM, 72 h
How it was run: (§4)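 Anti-proliferative screen in murine leukemia L1210, human T-lymphocyte CEM and human cervix carcinoma HeLa cultures. The value reported is the IC50, the concentration that inhibits cell proliferation by 50%.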

[15] = system: L1210; assay: Cytostatic activity against mouse L1210 cells assessed as inhibition of cell proliferation after 48 hrs by coulter counting analysis; assay type: functional, cell-based; conditions: Mus musculus, L1210, 48 h; how it was run: as §4
[16] = Anticancer activity against human MOLT4 cells; assay type: functional; how it was run: as §2
[17] = system: A549; assay: Anticancer activity against human A549/ATCC cells; assay type: functional; how it was run: as §2
[18] = Anticancer activity against human OVCAR8 cells; assay type: functional; how it was run: as §2
[19] = Anticancer activity against human HCC2998 cells; assay type: functional; how it was run: as §2
[20] = system: M14; assay: Anticancer activity against human M14 cells; assay type: functional; how it was run: as §2
[21] = system: A498; assay: Anticancer activity against human A498 cells; assay type: functional; how it was run: as §2
[22] = system: HeLa; assay: Cytostatic activity against human HeLa cells assessed as inhibition of cell proliferation after 72 hrs by coulter counting analysis; assay type: functional, cell-based; conditions: Homo sapiens, HeLa, 72 h; how it was run: as §4
[23] = system: SN12C; assay: Anticancer activity against human SN12C cells; assay type: functional; how it was run: as §2
[24] = system: HT-29; assay: Anticancer activity against human HT-29 cells; assay type: functional; how it was run: as §2
[25] = system: U-251; assay: Anticancer activity against human U251 cells; assay type: functional; how it was run: as §2
[26] = system: HL-60; assay: Anticancer activity against human HL60 (TB) cells; assay type: functional
How it was run: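 Run within the broad NCI-60 human tumour cell line panel screen of the National Cancer Institute.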

[27] = system: NCI-H226; assay: Anticancer activity against human NCI-H226 cells; assay type: functional; how it was run: as §2
[28] = system: SNB-19; assay: Anticancer activity against human SNB19 cells; assay type: functional; how it was run: as §2
[29] = Anticancer activity against human BT549 cells; assay type: functional; how it was run: as §2
[30] = system: SK-MEL-5; assay: Anticancer activity against human SK-MEL-5 cells; assay type: functional; how it was run: as §2
[31] = system: IGROV-1; assay: Anticancer activity against human IGROV1 cells; assay type: functional; how it was run: as §2
[32] = system: NCI-H460; assay: Anticancer activity against human NCI-H460 cells; assay type: functional; how it was run: as §2
[33] = system: NCI/ADR-RES; assay: Anticancer activity against human NCI/ADR-RES cells; assay type: functional; how it was run: as §2
[34] = system: Malme-3M; assay: Anticancer activity against human MALME-3M cells; assay type: functional; how it was run: as §2
[35] = system: SK-OV-3; assay: Anticancer activity against human SKOV3 cells; assay type: functional; how it was run: as §2
[36] = system: HCT-116; assay: Anticancer activity against human HCT116 cells; assay type: functional; how it was run: as §2
[37] = system: NCI-H522; assay: Anticancer activity against human NCI-H522 cells; assay type: functional; how it was run: as §2
[38] = system: SW-620; assay: Anticancer activity against human SW620 cells; assay type: functional; how it was run: as §2
[39] = Anticancer activity against human SF295 cells; assay type: functional; how it was run: as §2
[40] = system: PC-3; assay: Anticancer activity against human PC3 cells; assay type: functional; how it was run: as §2
[41] = read-out: pLC50 (the source's name) (converted)

CC(C)(C)OC(=O)N[C@@H](Cc1ccccc1)C(=O)N(Cc1ccccc1)C1(C(=O)NCc2ccccc2)CCN(Cc2ccccc2)CC1
IC50 [1]: 9.5 µM
GI50 [2]: 4.17 µM
CC50 [2, 41]: > 100 µM
TGI ([2]; read-out: pTGI): > 100 µM
GI50 [3]: 3.89 µM
CC50 [3, 41]: > 100 µM
TGI ([3]; read-out: pTGI): > 100 µM
GI50 ([4]; UO-31): 2.14 µM
CC50 ([4]; UO-31, read-out: pLC50 (the source's name) (converted)): > 100 µM
TGI ([4]; UO-31, read-out: pTGI): > 100 µM
IC50 [5]: 6.4 µM
GI50 ([6]; UACC-257): 2.57 µM
CC50 ([6]; UACC-257, read-out: pLC50 (the source's name) (converted)): > 100 µM
TGI ([6]; UACC-257, read-out: pTGI): > 100 µM
GI50 ([7]; HCT-15): 3.16 µM
CC50 ([7]; HCT-15, read-out: pLC50 (the source's name) (converted)): > 100 µM
TGI ([7]; HCT-15, read-out: pTGI): > 100 µM
GI50 ([8]; HOP-92): 1.45 µM
CC50 ([8]; HOP-92, read-out: pLC50 (the source's name) (converted)): > 100 µM
TGI ([8]; HOP-92, read-out: pTGI (converted)): 5.37 µM
GI50 [9]: 3.02 µM
CC50 [9, 41]: > 100 µM
TGI ([9]; read-out: pTGI): 43.7 µM
GI50 ([10]; RXF 393): 3.09 µM
CC50 ([10]; RXF 393, read-out: pLC50 (the source's name) (converted)): > 100 µM
TGI ([10]; RXF 393, read-out: pTGI): > 100 µM
GI50 [11]: 3.16 µM
CC50 [11, 41]: > 100 µM
TGI ([11]; read-out: pTGI (converted)): 70.8 µM
GI50 ([12]; OVCAR-3): 3.98 µM
CC50 ([12]; OVCAR-3, read-out: pLC50 (the source's name) (converted)): > 100 µM
TGI ([12]; OVCAR-3, read-out: pTGI): > 100 µM
GI50 [13]: 3.02 µM
CC50 [13, 41]: > 100 µM
TGI ([13]; read-out: pTGI): > 100 µM
IC50 [14]: 4.4 µM
IC50 [15]: 3.5 µM
GI50 ([16]; MOLT-4): 1.82 µM
CC50 ([16]; MOLT-4, read-out: pLC50 (the source's name) (converted)): > 100 µM
TGI ([16]; MOLT-4, read-out: pTGI (converted)): 6.31 µM
GI50 [17]: 3.89 µM
CC50 [17, 41]: > 100 µM
TGI ([17]; read-out: pTGI): > 100 µM
GI50 ([18]; OVCAR-8): 3.47 µM
CC50 ([18]; OVCAR-8, read-out: pLC50 (the source's name) (converted)): > 100 µM
TGI ([18]; OVCAR-8, read-out: pTGI): > 100 µM
GI50 ([19]; HCC 2998): 4.57 µM
CC50 ([19]; HCC 2998, read-out: pLC50 (the source's name) (converted)): > 100 µM
TGI ([19]; HCC 2998, read-out: pTGI): > 100 µM
GI50 [20]: 2.63 µM
CC50 [20, 41]: > 100 µM
TGI ([20]; read-out: pTGI (converted)): 44.7 µM
GI50 [21]: 1.45 µM
CC50 [21, 41]: > 100 µM
TGI ([21]; read-out: pTGI (converted)): 6.31 µM
IC50 [22]: 4.2 µM
GI50 [23]: 3.47 µM
CC50 [23, 41]: > 100 µM
TGI ([23]; read-out: pTGI): > 100 µM
GI50 [24]: 2.14 µM
CC50 [24, 41]: 57.5 µM
TGI ([24]; read-out: pTGI (converted)): 6.76 µM
GI50 [25]: 3.16 µM
CC50 [25, 41]: > 100 µM
TGI ([25]; read-out: pTGI): > 100 µM
GI50 [26]: 2.51 µM
CC50 [26, 41]: > 100 µM
TGI ([26]; read-out: pTGI (converted)): 6.17 µM
GI50 [27]: 3.24 µM
CC50 [27, 41]: > 100 µM
TGI ([27]; read-out: pTGI): > 100 µM
GI50 [28]: 5.25 µM
CC50 [28, 41]: > 100 µM
TGI ([28]; read-out: pTGI): > 100 µM
GI50 ([29]; BT-549): 2.09 µM
CC50 ([29]; BT-549, read-out: pLC50 (the source's name) (converted)): > 100 µM
TGI ([29]; BT-549, read-out: pTGI (converted)): 7.94 µM
GI50 [30]: 1.74 µM
CC50 [30, 41]: 6.31 µM
TGI ([30]; read-out: pTGI (converted)): 3.31 µM
GI50 [31]: 5.75 µM
CC50 [31, 41]: > 100 µM
TGI ([31]; read-out: pTGI): > 100 µM
GI50 [32]: 3.02 µM
CC50 [32, 41]: > 100 µM
TGI ([32]; read-out: pTGI (converted)): 87.1 µM
GI50 [33]: 2.88 µM
CC50 [33, 41]: > 100 µM
TGI ([33]; read-out: pTGI (converted)): 46.8 µM
GI50 [34]: 3.02 µM
CC50 [34, 41]: > 100 µM
TGI ([34]; read-out: pTGI (converted)): 10 µM
GI50 [35]: 3.02 µM
CC50 [35, 41]: > 100 µM
TGI ([35]; read-out: pTGI): > 100 µM
GI50 [36]: 2.4 µM
CC50 [36, 41]: > 100 µM
TGI ([36]; read-out: pTGI (converted)): 10 µM
GI50 [37]: 3.98 µM
CC50 [37, 41]: > 100 µM
TGI ([37]; read-out: pTGI): > 100 µM
GI50 [38]: 3.47 µM
CC50 [38, 41]: > 100 µM
TGI ([38]; read-out: pTGI): > 100 µM
GI50 ([39]; SF-295): 2.88 µM
CC50 ([39]; SF-295, read-out: pLC50 (the source's name) (converted)): > 100 µM
TGI ([39]; SF-295, read-out: pTGI): > 100 µM
GI50 [40]: 2.45 µM
CC50 [40, 41]: > 100 µM
TGI ([40]; read-out: pTGI): > 100 µM
